Series [1] concerns the target T1, Nuclear factor erythroid 2-related factor 2 (Mus musculus) (UniProt Q60795).
T1 sequence (whole entry): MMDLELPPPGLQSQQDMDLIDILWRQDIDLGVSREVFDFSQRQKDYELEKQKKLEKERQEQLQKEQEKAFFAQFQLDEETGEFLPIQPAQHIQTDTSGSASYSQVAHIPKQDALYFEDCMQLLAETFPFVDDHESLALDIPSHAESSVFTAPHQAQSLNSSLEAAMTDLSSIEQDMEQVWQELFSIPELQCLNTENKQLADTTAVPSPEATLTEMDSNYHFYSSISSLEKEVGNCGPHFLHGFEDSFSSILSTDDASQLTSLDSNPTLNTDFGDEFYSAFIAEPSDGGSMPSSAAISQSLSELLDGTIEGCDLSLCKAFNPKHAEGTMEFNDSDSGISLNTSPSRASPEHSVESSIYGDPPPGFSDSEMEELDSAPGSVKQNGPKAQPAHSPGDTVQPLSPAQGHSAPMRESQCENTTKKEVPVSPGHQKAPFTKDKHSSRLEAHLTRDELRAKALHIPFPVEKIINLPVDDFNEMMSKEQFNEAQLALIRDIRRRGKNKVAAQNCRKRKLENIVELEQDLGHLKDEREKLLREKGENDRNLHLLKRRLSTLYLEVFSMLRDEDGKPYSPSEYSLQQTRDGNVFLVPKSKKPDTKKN
Briefly: Activation of Nrf2 in mouse Hepa1c1c7 cells assessed as concentration required to 2 fold induction of NQO1 production after 24 hrs by MTT colorimetric assay. Type of series: cell-based. In outline: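 Hepa1c1c7 mouse hepatoma cells exposed to a concentration range for 24 h. NQO1 enzymatic activity measured by colorimetric induction assay. Value reported as CD, the concentration giving a two-fold increase in NQO1 activity.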

The species named for series [2] is Mus musculus. Briefly: Increase of Nrf2 protein level in mouse Hepa1c1c7 cells at 10 uM after 24 hrs by Western blot analysis. Type of series: functional, cell-based. The essentials:
(§1)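 Hepa1c1c7 cells incubated with test compounds at 10 µM for various exposure times, up to 24 h. Nrf2, HO-1 and NQO1 protein levels assessed by Western blot.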

For series [3], the species on record is Mus musculus. The experiment in a line: Increase of Nrf2 protein level in mouse Hepa1c1c7 cells at 10 uM by Western blot analysis. The class given is functional, cell-based. The settings on record: TDE = time-dependent effect. The essentials:
as §1

In series [4] the target is T1, Nuclear factor erythroid 2-related factor 2 (Mus musculus). The experiment in a line: Activation of Nrf2 in mouse Hepa1c1c7 cells assessed as increase of HO-1 expression at 10 uM after 6 hrs by Western blot analysis. The class given is cell-based. The essentials:
as §1

The target is the same in series [5]. The experiment in a line: Activation of Nrf2 in mouse Hepa1c1c7 cells assessed as increase of NQO1 expression at 10 uM measured before 24 hrs by Western blot analysis. Type of series: cell-based. In outline: as §1
For series [6], the target named is T2, Keap1/Nrf2 (Homo sapiens) (UniProt Q16236+Q14145). The experiment in a line: Inhibition of mCherry labeled Keap1 interaction to DLG motif from Nrf2 in human HEK293 cells at 10 uM by FRET based assay. Type of series: cell-based. In outline: (§2)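 HEK293 cells were co-transfected with EGFP-Nrf2 and Keap1-mCherry. Each cell was imaged by FLIM twice: once basal and once 1 h after 10 µM compound. EGFP lifetime and FRET efficiency were calculated in the cytoplasm. High- and low-FRET-efficiency populations were scored to distinguish DLG-dependent binding from ETGE-dependent binding.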

Series [7] addresses T2, Keap1/Nrf2 (Homo sapiens). Briefly: Inhibition of mCherry labeled Keap1 interaction to ETGE motif from Nrf2 in human HEK293 cells at 10 uM by FRET based assay. Type of series: cell-based. The essentials:
as §2

Series [8] is described as follows: Therapeutic index, ratio of GI50 for mouse Hepa1c1c7 cells to CD for activation of Nrf2 in mouse Hepa1c1c7 cells assessed as concentration required to 2 fold induction of NQO1 production. The class given is cell-based. The settings on record: read-out: TI.
In series [9] the target is T2, Keap1/Nrf2 (Homo sapiens). The experiment in a line: Inhibition of kelch domain of Keap1 (unknown origin) interaction to high affinity ETGE motif from Nrf2 unknown origin) at 100 uM by fluorescence polarization assay. Type of series: protein assay. The essentials:
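Fluorescence polarization competition. Keap1 Kelch domain with fluorescein-labelled ETGE peptide FITC-β-DEETGEF-OH (β = β-alanine). Displacement measured with a fixed 100 µM inhibitor; percent inhibition reported.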

Series [10] has as its target T1, Nuclear factor erythroid 2-related factor 2 (Mus musculus). Briefly: Activation of Nrf2 in mouse Hepa1c1c7 cells assessed as induction of NQO1 production at 10 uM after 24 hrs by MTT colorimetric assay relative to control. Type of series: cell-based. The essentials: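 Hepa1c1c7 mouse hepatoma cells treated at a fixed 10 µM for 24 h. NQO1 enzyme activity read by colorimetric induction assay and expressed as fold induction over control.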

Series [11] addresses T3, Keap1/Nrf2 (Homo sapiens, UniProt Q14145). Briefly: Inhibition of kelch domain of Keap1 (unknown origin) interaction to high affinity ETGE motif from Nrf2 by fluorescence polarization assay. The class given is protein assay. The essentials:
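Competitive fluorescence polarization, dose-response format. Keap1 Kelch domain with fluorescein-labelled Nrf2 ETGE peptide FITC-β-DEETGEF-OH. EC50 derived from dose-response curves.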

For series [12], the target named is T3, Keap1/Nrf2. Briefly: Inhibition of Keap1 (unknown origin) interaction to Nrf2. The class given is protein assay.
For series [13], the species on record is Mus musculus. Briefly: Increase of Nrf2 protein level in mouse Hepa1c1c7 cells at 10 uM after 3 to 6 hrs by Western blot analysis. The class given is functional, cell-based. In outline: as §1
Series [14] is described as follows: Cytotoxicity against mouse Hepa1c1c7 cells assessed as cell viability at 200 uM after 24 to 48 hrs by SRB assay. The class given is cell-based. The note with it: read-out: Activity. In outline:
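Hepa1c1c7 cells exposed to compounds at up to 200 µM for 24 and 48 h. Viability determined by sulforhodamine B assay.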

In series [15] the target is T2, Keap1/Nrf2 (Homo sapiens). The experiment in a line: Inhibition of kelch domain of Keap1 (unknown origin) interaction to high affinity ETGE motif from Nrf2 unknown origin) in presence of 0 to 1 % v/v Triton X100 by fluorescence polarization assay. Type of series: protein assay.
For series [16], the target named is Kelch-like ECH-associated protein 1 (Homo sapiens) (UniProt Q14145). The experiment in a line: Binding affinity to kelch domain of Keap1 (unknown origin) using high affinity ETGE motif from Nrf2 unknown origin) at 200 uM by fluorescence polarization assay.

Calls of active or inactive are those of the source. No cut-off for these calls is given here.

T2 sequence (Q14145 whole entry, looked up): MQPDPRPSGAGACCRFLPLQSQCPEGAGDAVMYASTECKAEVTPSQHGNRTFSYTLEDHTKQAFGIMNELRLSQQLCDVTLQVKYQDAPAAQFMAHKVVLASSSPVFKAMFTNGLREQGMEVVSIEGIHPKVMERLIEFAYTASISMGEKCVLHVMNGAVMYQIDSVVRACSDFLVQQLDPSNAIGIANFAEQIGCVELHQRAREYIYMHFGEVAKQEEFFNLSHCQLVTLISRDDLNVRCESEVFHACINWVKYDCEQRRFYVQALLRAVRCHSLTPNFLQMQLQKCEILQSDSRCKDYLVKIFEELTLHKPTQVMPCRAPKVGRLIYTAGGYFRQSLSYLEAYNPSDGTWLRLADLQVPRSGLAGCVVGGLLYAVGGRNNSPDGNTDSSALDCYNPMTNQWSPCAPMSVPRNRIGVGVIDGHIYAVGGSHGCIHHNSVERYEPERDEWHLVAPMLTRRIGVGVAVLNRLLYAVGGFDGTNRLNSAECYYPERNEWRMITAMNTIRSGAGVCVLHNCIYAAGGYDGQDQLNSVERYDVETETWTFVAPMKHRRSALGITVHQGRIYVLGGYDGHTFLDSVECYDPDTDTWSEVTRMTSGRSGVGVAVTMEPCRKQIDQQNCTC
T2 sequence (Q16236 whole entry, looked up): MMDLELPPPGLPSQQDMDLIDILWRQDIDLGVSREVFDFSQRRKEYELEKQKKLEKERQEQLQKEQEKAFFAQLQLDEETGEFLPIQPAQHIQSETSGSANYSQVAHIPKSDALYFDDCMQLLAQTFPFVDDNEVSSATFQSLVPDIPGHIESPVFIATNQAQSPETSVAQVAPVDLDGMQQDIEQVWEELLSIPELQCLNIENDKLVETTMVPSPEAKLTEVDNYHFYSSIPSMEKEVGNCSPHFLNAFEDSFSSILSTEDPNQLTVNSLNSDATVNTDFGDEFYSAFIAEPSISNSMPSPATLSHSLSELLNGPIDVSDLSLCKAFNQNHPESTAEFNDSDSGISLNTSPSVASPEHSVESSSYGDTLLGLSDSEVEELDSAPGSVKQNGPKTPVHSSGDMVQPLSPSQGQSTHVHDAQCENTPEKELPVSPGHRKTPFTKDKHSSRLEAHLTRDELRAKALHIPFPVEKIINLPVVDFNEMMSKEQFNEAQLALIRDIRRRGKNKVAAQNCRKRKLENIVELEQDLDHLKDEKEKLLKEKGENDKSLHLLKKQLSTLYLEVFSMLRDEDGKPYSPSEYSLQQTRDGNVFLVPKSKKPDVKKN
T3 sequence (Q16236 whole entry, the tested form may be a part): as the sequence (Q16236 whole entry, looked up) above
T3 sequence (Q14145 whole entry, the tested form may be a part): as the sequence (Q14145 whole entry, looked up) above
Chain of Kelch-like ECH-associated protein 1 (Homo sapiens) (Q14145 whole entry, the tested form may be a part): as the sequence (Q14145 whole entry, looked up) above

As for `C[S+]([O-])CCCCN=C=S` (configuration not stated) [SULFORAPHANE], in series [1], the CD is 0.3 µM. The result in series [2] and in [4] was Active. For the same compound, the Activity entry in series [3] was “tde”. The outcome in series [5] was inactive. Moreover, the inhibition entry in series [6] is “Active”. Moreover, in series [7], the inhibition result was “inactive”. Further, the selectivity ratio in series [8] stood at 250.
The compound `Cc1cccc(-n2cc(-c3cccc([N+](=O)[O-])c3)nn2)c1` displayed an inhibition in series [9] of 68.9%. Further, the fold change (FC) in series [10] came out at 2.2. In series [11], a half-maximal effect (EC50) was put at 10 µM. Also, the CD in series [1] was found to be 1.3 µM. Moreover, the result in [2] and in series [4] was Active. Moreover, in series [3], the Activity result was “tde”. In addition, in [5], the outcome was inactive.
Ac-WRQDIDL-OH showed a concentration giving a half-maximal response (EC50) in series [12] of 17.1 µM.
On to `O=[N+]([O-])c1cccc(-c2cn(-c3cccc(I)c3)nn2)c1`, for which the inhibition in series [9] worked out at 67.2%. The fold change (FC) in series [10] stood at 4. In [11], this compound gave a half-maximal effective concentration (EC50) of 7.1 µM. Also, the CD in [1] came to 0.6 µM. In addition, the outcome in [2], in series [13], in [4] and in series [16] was Active. Moreover, the Activity result in series [3] was “tde”. In addition, the outcome in series [5] was inactive. In addition, the inhibition result in series [6] and in series [15] was “Active” each time. In addition, the inhibition result in [7] was “inactive”. For the same compound, the viability at 200 µM in series [14] amounted to 100%. Moreover, the selectivity ratio in series [8] was > 1000.
As to `O=C(O)c1cccc(-n2cc(-c3cccc([N+](=O)[O-])c3)nn2)c1`, the inhibition in series [9] came to 80.1%. The fold change (FC) in series [10] amounted to 0.83. The compound also registered an EC50 in series [11] of 5 µM. Besides, in series [1], the CD is > 10 µM.
The corresponding values for `O=[N+]([O-])c1cccc(-c2cn(-c3ccccc3)nn2)c1` are 66.9%, 1.95, 20.6 µM and > 10 µM.
Compound `CC(C)(C)c1cccc(-n2cc(-c3cccc([N+](=O)[O-])c3)nn2)c1` gave an inhibition in [9] of 69.8%. Also, in series [10], the fold change (FC) came to 1.93. Also, in [11], a half-maximal response (EC50) required 37.8 µM. Further, the CD in [1] was > 10 µM. Further, the result in [2] was inactive.
Turning to `COc1cccc(-n2cc(-c3cccc([N+](=O)[O-])c3)nn2)c1`, the inhibition in series [9] was 68.2%. In addition, the fold change (FC) in series [10] was determined as 2.56. This compound showed a concentration for a half-maximal effect (EC50) in [11] of 15 µM. In [1], the CD came to 4.7 µM.
`O=[N+]([O-])c1cccc(-c2cn(-c3cccc(Cl)c3)nn2)c1` returned an inhibition in series [9] of 60.4%. In addition, the fold change (FC) in [10] worked out at 2.5. Besides, it took 8.8 µM to reach a half-maximal effect in series [11] (EC50). For the same compound, in [1], the CD was 0.7 µM.
Consider `O=[N+]([O-])c1cccc(-c2cn(-c3cccc(Br)c3)nn2)c1`, for which the inhibition in [9] came out at 68.2%. Further, the fold change (FC) in series [10] was found to be 2.94. Moreover, a half-maximal effect in series [11] (EC50) was put at 24.5 µM. Also, the CD in [1] was found to be 1.2 µM.

The values are drawn from ChEMBL document CHEMBL3616400, “Design, Synthesis, and Evaluation of Triazole Derivatives That Induce Nrf2 Dependent Gene Products and Inhibit the Keap1-Nrf2 Protein-Protein Interaction” (J Med Chem, 2015).
